In data set [1] the test system is Homo sapiens. Put plainly: Antitumor activity against human SK-RC-52 cells xenografted BALB/c nu/nu mouse assessed as inhibition of tumor growth at 20 mg/kg, ip. Format: functional, organism-based. Set-up: dose 20 mg/kg.
In data set [2] the test system is Mus musculus. Put plainly: Toxicity in human SK-RC-52 cells xenografted BALB/c nu/nu mouse assessed as effect on body weight at 20 mg/kg, ip. The data set is classed as organism-based. Set-up: dose 20 mg/kg, route intraperitoneal. The note with it: in vivo.
Data set [3] has as its target T1, Carbonic anhydrase 9 (Homo sapiens, UniProt Q16790). Put plainly: Binding affinity to human CA9 catalytic domain by isothermal titration calorimetry.
In data set [4] the target is Albumin (Homo sapiens, UniProt P02768). Put plainly: Binding affinity to HSA by isothermal titration calorimetry. The data set is classed as ADME.
Albumin, sequence (P02768 whole entry): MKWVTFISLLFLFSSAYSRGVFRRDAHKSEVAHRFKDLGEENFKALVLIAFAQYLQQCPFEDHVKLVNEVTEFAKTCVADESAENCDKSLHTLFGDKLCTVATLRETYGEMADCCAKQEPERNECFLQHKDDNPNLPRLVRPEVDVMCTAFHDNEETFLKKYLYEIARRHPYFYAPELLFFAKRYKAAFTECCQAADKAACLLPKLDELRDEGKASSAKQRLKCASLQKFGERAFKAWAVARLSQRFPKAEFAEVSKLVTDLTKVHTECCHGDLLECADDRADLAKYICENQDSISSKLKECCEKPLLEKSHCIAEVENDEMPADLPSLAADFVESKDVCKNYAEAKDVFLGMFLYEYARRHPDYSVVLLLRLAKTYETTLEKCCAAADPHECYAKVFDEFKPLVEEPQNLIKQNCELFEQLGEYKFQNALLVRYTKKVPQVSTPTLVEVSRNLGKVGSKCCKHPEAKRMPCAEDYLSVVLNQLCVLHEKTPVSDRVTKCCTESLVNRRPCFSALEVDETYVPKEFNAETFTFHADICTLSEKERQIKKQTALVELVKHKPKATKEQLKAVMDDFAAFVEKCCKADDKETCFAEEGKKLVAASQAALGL
Data set [5] has as its system Blood. Kind of data set: Drug level in human LS 174T cells xenografted BALB/c nu/nu mouse blood at 0.5 umol. iv. The data set is classed as ADME, cell-based, LS174T. Conditions: in vivo, read-out: Drug uptake. Summed up:
(§1)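 A bolus i.v. injection of 340 µg (0.5 µmol) was given to tumor-bearing mice. Blood concentration was estimated immediately at the end of the bolus injection.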

Data set [6] concerns Blood. Kind of data set: Drug level in human SK-RC-52 cells xenografted BALB/c nu/nu mouse blood at 0.5 umol. iv. The data set is classed as ADME, cell-based. The note with it: read-out: Drug uptake. Summed up:
as §1

In data set [7] the test system is Homo sapiens. Put plainly: Antitumor activity against human SK-RC-52 cells xenografted BALB/c nu/nu mouse assessed as inhibition of tumor growth at 340 ug, iv administered as 5 weekly injection schedule for 3 consecutive weeks. The data set is classed as functional, organism-based. Summed up:
(§2)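 Subcutaneous xenografts in Balb/c nude mice, n = 5 per group. Dosing was 340 µg (17 mg/kg, 0.5 µmol) per injection i.v. Vehicle was saline with 15% (v/v) DMSO, and controls received vehicle alone. Read-out was tumor volume over time, given as mean ± SE.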

In data set [8] the test system is Mus musculus. Put plainly: Toxicity in human SK-RC-52 cells xenografted BALB/c nu/nu mouse assessed as effect on body weight at 340 ug, iv administered as 5 weekly injection schedule for 3 consecutive weeks. The data set is classed as organism-based. Conditions: in vivo. The essentials:
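SK-RC-52 xenografted Balb/c nude mice, n = 5, given 340 µg (17 mg/kg) per injection i.v. in saline with 15% (v/v) DMSO. Body weight was monitored during therapy and expressed as % of body weight on day 1 of treatment.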

For data set [9], the system named is LS174T. Put plainly: Antitumor activity against human LS 174T cells xenografted BALB/c nu/nu mouse assessed as inhibition of tumor growth at 340 ug, iv administered as 5 weekly injection schedule for 2 consecutive weeks. Format: functional, organism-based. Summed up:
as §2

For data set [10], the system named is Mus musculus. Kind of data set: Drug uptake in human LS 174T cells xenografted BALB/c nu/nu mouse at 1.26 umol, iv after 1 hr. Conditions: in vivo. The data set is classed as ADME, organism-based, LS174T. The essentials: (§3)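 Balb/c nu/nu mice carried subcutaneous LS174T tumors of about 500 mg. They received 680 µg (1.26 µmol) of fluorescent compound in the tail vein and were sacrificed 1 h or 2 h later. Fluorescence microscopy was done on 10 µm sections of tumor, muscle, heart, lung, intestine, spleen, kidney and liver. Exposures were 900 ms (1 h) and 1100 ms (2 h).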

A short description of data set [11]: Drug uptake in human LS 174T cells assessed as increase in fluorescence intensity at 3 uM by FACS method relative to untreated control. Conditions: ls174t. The data set is classed as ADME, cell-based. The essentials:
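LS174T cells were incubated with fluorescein-labelled compound at 0.26 or 3 µM and analysed by flow cytometry in the FITC channel. Mean fluorescence was compared with unstained cells. Free FAM served as a dye control, and polyclonal anti-CA IX staining confirmed antigen presence.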

Data set [12] concerns Mus musculus. Kind of data set: Drug uptake in human LS 174T cells xenografted BALB/c nu/nu mouse at 1.26 umol, iv after 2 hrs. Format: ADME, organism-based, LS174T. The note with it: in vivo. Summed up:
as §3

The test system of data set [13] is Kidney. Kind of data set: Drug uptake in human LS 174T cells xenografted BALB/c nu/nu mouse kidney at 1.26 umol, iv after 1 hr. The data set is classed as ADME, organism-based, LS174T. Conditions: in vivo. The essentials:
as §3

Data set [14] relates to Liver. Kind of data set: Drug uptake in human LS 174T cells xenografted BALB/c nu/nu mouse liver at 1.26 umol, iv after 1 hr. Conditions: in vivo. Format: ADME, organism-based, LS174T. The essentials:
as §3

Data set [15] has as its system Intestine. Kind of data set: Drug uptake in human LS 174T cells xenografted BALB/c nu/nu mouse intestine at 1.26 umol, iv after 1 hr. Conditions: in vivo. Format: ADME, organism-based, LS174T. Summed up: as §3
Data set [16] concerns the target T1, Carbonic anhydrase 9. Kind of data set: Inhibition of human CA9 catalytic domain using 4-nitrophenylacetate substrate by colorimetry. The essentials: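 CA IX esterase activity was measured colorimetrically via conversion of 4-nitrophenylacetate and reported as Ki. Line 15 was run in the presence of 10 µM mouse serum albumin.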
The test system of data set [17] is LS174T. Kind of data set: Antitumor activity against human LS 174T cells xenografted BALB/c nu/nu mouse assessed as inhibition of tumor growth at 25 mg/kg, ip. Format: functional, organism-based. More on the design: dose 25 mg/kg. The essentials:
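Balb/c nude mice with subcutaneous LS174T human colorectal xenografts, dosed i.p. at 25 mg/kg/day. Vehicle controls received saline containing 15% (v/v) DMSO i.v. Tumor growth was followed as mean tumor volume ± SE, n = 5 per group. Body weight was also tracked as % of day-1 weight.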

Data set [18] concerns Mus musculus. Kind of data set: Toxicity in human SK-RC-52 cells xenografted BALB/c nu/nu mouse assessed as effect on body weight at 25 mg/kg, ip. Format: organism-based. Set-up: dose 25 mg/kg, route intraperitoneal. The note with it: in vivo.

Calls of active or inactive are those of the source. The rule behind the calls is not given here.

The text below walks through data of ChEMBL document CHEMBL1154037, “In vivo targeting of tumor-associated carbonic anhydrases using acetazolamide derivatives” (Bioorg Med Chem Lett, 2009).

In the case of `CCN(CC)CCNC(=O)c1c(C)[nH]c(/C=C2\C(=O)Nc3ccc(F)cc32)c1C` [SUNITINIB], in data set [1], the result was Active. Moreover, in data set [2], the Activity result is listed as “Non-toxic”.

In the case of `NS(=O)(=O)c1nnc(NC(=O)CCC(=O)NC(CCCCNC(=O)CCCc2ccc(I)cc2)C(=O)O)s1` (stereo not drawn), the values for the Kd in [3] and in [4] were 3.2 nM and 820 nM, respectively. Besides, the concentration in data set [5] and in data set [6] was 250 µM throughout. In data set [7], the outcome was Active. Also, the Activity entry in data set [8] was “Non-toxic”. Also, the result in [9] was inactive.

On to `NS(=O)(=O)c1nnc(NC(=O)c2ccc(-c3c4ccc(=O)cc-4oc4cc(O)ccc34)c(C(=O)O)c2)s1`, for which the Drug uptake result in [10], in data set [12], in [13], in data set [14] and in data set [15] was “Active” each time. Also, the “fold change (FC)” value in data set [11] was more than 10. For the same compound, in data set [16], the Ki is 220 nM.

For the compound `O=c1[nH]cc(F)c(=O)[nH]1` [FLUOROURACIL], in [17], the result was Active. Besides, the Activity result in data set [18] is on record as “Toxic”.
